According to ChEMBL document CHEMBL1143406 (Antimicrob Agents Chemother, 2007):

Key:
[1] = Apparent oral clearance in HIV-negative human serum at 300 mg, po administered every 12 hrs coadministered with 600 mg of rifampin every 24 hrs; format: ADME, organism-based
How it was run: (§1)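 Healthy HIV-negative volunteers, open-label sequential periods at steady state. […] Plasma (EDTA) drawn predose and 1–12 h (plus 24 h) on last day of period. Atazanavir measured by HPLC-UV 212 nm, linear 25–20,000 ng/ml. Noncompartmental analysis; AUC24 taken as doubled AUC12.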

Homo sapiens [2] = assay: Toxicity in HIV-negative human assessed as hemoglobin level at 300 mg, po administered every 12 hrs; format: organism-based; conditions: in vivo
Homo sapiens [3] = assay: Toxicity in HIV-negative human assessed as bilirubin level at 300 mg, po administered every 12 hrs administered every 12 hrs coadministered with 600 mg of rifampin every 24 hrs; format: organism-based; conditions: in vivo
How it was run: (§2)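 Serum bilirubin measured at commercial laboratories as a safety test during steady-state dosing periods in healthy HIV-negative volunteers.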

Homo sapiens [4] = assay: Toxicity in HIV-negative human assessed as alanine aminotransferase levels at 300 mg, po administered every 12 hrs; format: organism-based; conditions: in vivo
Homo sapiens [5] = assay: Toxicity in gilbert's genotype lacking human assessed as bilirubin level at 300 mg, po administered every 12 hrs; format: organism-based; conditions: in vivo
[6] = Cmax in HIV-negative human at 300 mg coadministered with 100 mg of ritonavir every 24 hrs; format: ADME, organism-based; design: dose 300 mg; conditions: in vivo
[7] = Cmax in HIV-negative human at 400 mg administered every 24 hrs; format: ADME, organism-based; design: dose 400 mg; conditions: in vivo
[8] = Tmax in HIV-negative human at 400 mg, po administered every 12 hrs coadministered with 600 mg of rifampin every 24 hrs; format: ADME, organism-based; conditions: in vivo; how it was run: as §1
Homo sapiens [9] = assay: Toxicity in HIV-negative human assessed as bilirubin level at 300 mg, po administered every 12 hrs; format: organism-based; conditions: in vivo; how it was run: as §2
[10] = Drug level in HIV-negative human serum at 300 mg, po administered every 12 hrs measured at 12 hrs; format: ADME, organism-based
How it was run: (§3)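 Steady-state atazanavir level 12 h after morning dose, sampled before the evening dose and read directly from observed data. […] Plasma measured by HPLC-UV at 212 nm after tert-butyl methyl ether extraction. Linear range 25–20,000 ng/ml.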

[11] = Apparent oral clearance in HIV-negative human serum at 300 mg, po administered every 12 hrs; format: ADME, organism-based; how it was run: as §1
[12] = Cmax in HIV-negative human at 300 mg, po administered every 12 hrs coadministered with 600 mg of rifampin every 24 hrs; format: ADME, organism-based; design: dose 300 mg, route oral; conditions: in vivo; how it was run: as §1
[13] = AUC (24 hrs) in HIV-negative human at 300 mg, po administered every 12 hrs coadministered with 600 mg of rifampin every 24 hrs; format: ADME, organism-based; design: dose 300 mg, time < 24 hr, route oral; conditions: plasma; how it was run: as §1
[14] = Half life in HIV-negative human at 300 mg, po administered every 12 hrs; format: ADME, organism-based; conditions: in vivo; how it was run: as §1
[15] = AUC (12 hrs) in HIV-negative human at 300 mg, po administered every 12 hrs coadministered with 600 mg of rifampin every 24 hrs; format: ADME, organism-based; design: dose 300 mg, time < 12 hr, route oral; conditions: plasma; how it was run: as §1
Homo sapiens [16] = assay: Toxicity in HIV-negative human assessed as hemoglobin level at 300 mg, po administered every 12 hrs administered every 12 hrs coadministered with 600 mg of rifampin every 24 hrs; format: organism-based; conditions: in vivo
[17] = Apparent oral clearance in HIV-negative human serum at 300 mg, po administered every 12 hrs coadministered with […] every 24 hrs; format: ADME, organism-based
[18] = Drug level in HIV-negative human serum at 300 mg, po administered every 12 hrs coadministered with 600 mg of rifampin every 24 hrs measured at 12 hrs; format: ADME, organism-based; how it was run: as §3
Homo sapiens [19] = assay: Terminal apparent distribution volume in HIV-negative human serum at 300 mg, po administered every 12 hrs coadministered with 600 mg of rifampin every 24 hrs; format: ADME, organism-based; conditions: in vivo; how it was run: as §1
[20] = AUC (24 hrs) in HIV-negative human at 400 mg, po administered every 12 hrs coadministered with 600 mg of rifampin every 24 hrs; format: ADME, organism-based; design: dose 400 mg, time < 24 hr, route oral; conditions: plasma; how it was run: as §1
[21] = Half life in HIV-negative human at 400 mg, po administered every 12 hrs coadministered with 600 mg of rifampin every 24 hrs; format: ADME, organism-based; conditions: in vivo; how it was run: as §1
[22] = Cmax in HIV-negative human at 400 mg, po administered every 12 hrs coadministered with 600 mg of rifampin every 24 hrs; format: ADME, organism-based; design: dose 400 mg, route oral; conditions: in vivo; how it was run: as §1
[23] = AUC (24hrs) in HIV-negative human at 400 mg administered every 24 hrs; format: ADME, organism-based; conditions: plasma
[24] = Half life in HIV-negative human at 300 mg, po administered every 12 hrs coadministered with 600 mg of rifampin every 24 hrs; format: ADME, organism-based; conditions: in vivo; how it was run: as §1
[25] = Drug level in HIV-negative human serum at 400 mg, po administered every 12 hrs coadministered with 600 mg of rifampin every 24 hrs measured at 12 hrs; format: ADME, organism-based; how it was run: as §3
Homo sapiens [26] = assay: Toxicity in HIV-negative human assessed as creatinine levels at 400 mg, po administered every 12 hrs coadministered with 600 mg of rifampin every 24 hrs; conditions: in vivo
[27] = Tmax in HIV-negative human at 300 mg, po administered every 12 hrs coadministered with 600 mg of rifampin every 24 hrs; format: ADME, organism-based; conditions: in vivo; how it was run: as §1
Homo sapiens [28] = assay: Toxicity in HIV-negative human assessed as creatinine levels at 300 mg, po administered every 12 hrs administered every 12 hrs coadministered with 600 mg of rifampin every 24 hrs; format: organism-based; conditions: in vivo
Homo sapiens [29] = organism: Homo sapiens; assay: Toxicity in HIV-negative human assessed as grade 3 fatigue; format: organism-based; conditions: in vivo
[30] = AUC (12 hrs) in HIV-negative human at 300 mg, po administered every 12 hrs; format: ADME, organism-based; design: time < 12 hr, dose 300 mg, route oral; conditions: plasma; how it was run: as §1
Homo sapiens [31] = assay: Toxicity in human with six gilbert's genotype heterozygotes assessed as bilirubin level at 300 mg, po administered every 12 hrs; format: organism-based; conditions: in vivo
Homo sapiens [32] = assay: Toxicity in HIV-negative human assessed as alanine aminotransferase levels at 400 mg, po administered every 12 hrs coadministered with 600 mg of rifampin every 24 hrs; conditions: in vivo
Homo sapiens [33] = assay: Terminal apparent distribution volume in HIV-negative human serum at 300 mg, po administered every 12 hrs; format: ADME, organism-based; conditions: in vivo; how it was run: as §1
Homo sapiens [34] = assay: Terminal apparent distribution volume in HIV-negative human serum at 400 mg, po administered every 12 hrs coadministered with 600 mg of rifampin every 24 hrs; format: ADME, organism-based; conditions: in vivo; how it was run: as §1
[35] = Cmax in HIV-negative human at 300 mg, po administered every 12 hrs; format: ADME, organism-based; design: dose 300 mg, route oral; conditions: in vivo; how it was run: as §1
[36] = Tmax in HIV-negative human at 300 mg, po administered every 12 hrs; format: ADME, organism-based; conditions: in vivo; how it was run: as §1
[37] = AUC (12 hrs) in HIV-negative human at 400 mg, po administered every 12 hrs coadministered with 600 mg of rifampin every 24 hrs; format: ADME, organism-based; design: dose 400 mg, time < 12 hr, route oral; conditions: plasma; how it was run: as §1
Homo sapiens [38] = assay: Toxicity in human with two gilbert's genotype homozygotes assessed as bilirubin level at 300 mg, po administered every 12 hrs; format: organism-based; conditions: in vivo
Homo sapiens [39] = assay: Toxicity in HIV-negative human assessed as creatinine levels at 300 mg, po administered every 12 hrs; format: organism-based; conditions: in vivo
Homo sapiens [40] = assay: Toxicity in HIV-negative human assessed as hemoglobin level at 400 mg, po administered every 12 hrs coadministered with 600 mg of rifampin every 24 hrs; conditions: in vivo
Homo sapiens [41] = assay: Toxicity in HIV-negative human assessed as alanine aminotransferase levels at 300 mg, po administered every 12 hrs administered every 12 hrs coadministered with 600 mg of rifampin every 24 hrs; format: organism-based; conditions: in vivo
[42] = AUC (24 hrs) in HIV-negative human at 300 mg coadministered with 100 mg of ritonavir every 24 hrs; format: ADME, organism-based; design: dose 300 mg, time < 24 hr; conditions: plasma
[43] = AUC (24 hrs) in HIV-negative human at 300 mg, po administered every 12 hrs; format: ADME, organism-based; design: dose 300 mg, time < 24 hr, route oral; conditions: plasma; how it was run: as §1
Homo sapiens [44] = assay: Toxicity in HIV-negative human assessed as bilirubin level at 400 mg, po administered every 12 hrs coadministered with 600 mg of rifampin every 24 hrs; conditions: in vivo

- CL/F [1]: 1390 mL/min
- Cmax [6]: 6130 ng/mL
- Cmax [7]: 5200 ng/mL
- Tmax [8]: 2.9 h
- concentration at 12 h [10]: 811 ng/mL
- CL/F [11]: 202 mL/min
- Cmax [12]: 1430 ng/mL
- AUC at 24 h [13]: 10300 ng·h/mL
- half-life [14]: 5.1 h
- AUC at 12 h [15]: 5100 ng·h/mL
- CL/F [17]: 808 mL/min
- concentration at 12 h [18]: 44 ng/mL
- Vbeta (Homo sapiens [19]): 252 L
- AUC at 24 h [20]: 19600 ng·h/mL
- half-life [21]: 2.4 h
- Cmax [22]: 2360 ng/mL
- AUC at 24 h [23]: 29300 ng·h/mL
- half-life [24]: 2.2 h
- concentration at 12 h [25]: 113 ng/mL
- Tmax [27]: 2.7 h
- AUC at 12 h [30]: 23800 ng·h/mL
- Vbeta (Homo sapiens [33]): 78 L
- Vbeta (Homo sapiens [34]): 171 L
- Cmax [35]: 3910 ng/mL
- Tmax [36]: 3.2 h
- AUC at 12 h [37]: 9800 ng·h/mL
- AUC at 24 h [42]: 61400 ng·h/mL
- AUC at 24 h [43]: 47600 ng·h/mL
SMILES: COC(=O)N[C@H](C(=O)N[C@@H](Cc1ccccc1)[C@@H](O)CN(Cc1ccc(-c2ccccn2)cc1)NC(=O)[C@@H](NC(=O)OC)C(C)(C)C)C(C)(C)C [ATAZANAVIR]
- Activity (Homo sapiens [2]): Non-toxic
- Activity (Homo sapiens [3]): Non-toxic
- Activity (Homo sapiens [4]): Non-toxic
- Activity (Homo sapiens [5]): 2.6 mg/dL
- Activity (Homo sapiens [9]): Toxic
- Activity (Homo sapiens [16]): Non-toxic
- Activity (Homo sapiens [26]): Non-toxic
- Activity (Homo sapiens [28]): Non-toxic
- Activity (Homo sapiens [29]): 7%
- Activity (Homo sapiens [31]): 4.1 mg/dL
- Activity (Homo sapiens [32]): Non-toxic
- Activity (Homo sapiens [38]): 5 mg/dL
- Activity (Homo sapiens [39]): Non-toxic
- Activity (Homo sapiens [40]): Non-toxic
- Activity (Homo sapiens [41]): Non-toxic
- Activity (Homo sapiens [44]): Non-toxic
